According to ChEMBL document CHEMBL4020840, “Synthesis and Biological Evaluation of Selenium-Containing 4-Anilinoquinazoline Derivatives as Novel Antimitotic Agents” (J Med Chem, 2018):
The source made the active and inactive calls. No cut-off for these calls is given here.

How the values were obtained:
MCF7 = experiment: Induction of morphological changes in human MCF7 cells at 2 to 8 nM after 48 hrs by confocal microscopic method; type: functional, cell-based
How it was run: (§1)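 Human cancer cells were treated at the indicated concentrations, or 0.01% DMSO vehicle, for 48 h. Cells were then fixed and their morphology was examined by microscopy with a 20× objective.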

HeLa [1] = experiment: Induction of morphological changes in human HeLa cells at 2 to 8 nM after 48 hrs by confocal microscopic method; type: functional, cell-based; how it was run: as §1
MGC-803 = experiment: Induction of morphological changes in human MGC803 cells at 2 to 8 nM after 48 hrs by confocal microscopic method; type: functional, cell-based; how it was run: as §1
A549 [2] = experiment: Induction of ROS generation in human A549 cells at 2 to 8 nM after 12 hrs by DCFH-DA staining based fluorescence microscopic method; type: functional, cell-based
How it was run: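 A549 plated at 3 × 10⁵ cells/well and grown 24 h, then exposed to compound (2, 4, 8 nM) for 12 h. Loaded with DCFH-DA in fresh medium at 37 °C for 30 min and washed three times with PBS. DCF fluorescence read at excitation 488 and emission 525 nm. Images taken after Hoechst 33342 nuclear staining.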

Sus scrofa = organism: Sus scrofa; experiment: Inhibition of porcine brain tubulin polymerization measured every 60 secs for 90 mins by DAPI staining based fluorescence assay
How it was run: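 Purified tubulin was tested in a kit assay. Final buffer: 80 mM PIPES sesquisodium (pH 6.9), 2.0 mM MgCl₂, 0.5 mM EGTA, 1 mM GTP, 10.2% glycerol. Compound (0.1–10 μM) was prewarmed at 37 °C for 1 min before tubulin was added. DAPI reporter fluorescence (ex 340 / em 410 nm) was read every 60 s for 90 min. Area under the curve gave percent inhibition versus control and the IC50.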

A549 [3] = experiment: Disruption of microtubule network in human A549 cells at 2 nM after 12 hrs by Hoechst 33342 staining based laser scanning confocal microscopic method; type: cell-based
How it was run: (§2)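 A549 and HeLa cells at 3 × 10⁵ per confocal dish, grown 24 h, then exposed to compound (2, 4 or 8 nM) or 0.01% DMSO for 12 h. Fixed in 4% paraformaldehyde at 37 °C for 15 min, permeabilised with 0.5% Triton X-100, blocked with 10% goat serum. Stained with mouse anti-tubulin at 4 °C overnight, then Alexa-Fluor 488 secondary; Hoechst 33342 nuclear stain; confocal imaging.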

A549 [4] = experiment: Disruption of microtubule network in human A549 cells at 4 to 8 nM after 12 hrs by Hoechst 33342 staining based laser scanning confocal microscopic method; type: cell-based; how it was run: as §2
HeLa [5] = experiment: Disruption of microtubule network in human HeLa cells at 2 nM after 12 hrs by Hoechst 33342 staining based laser scanning confocal microscopic method; type: cell-based; how it was run: as §2
HeLa [6] = experiment: Disruption of microtubule network in human HeLa cells at 4 to 8 nM after 12 hrs by Hoechst 33342 staining based laser scanning confocal microscopic method; type: cell-based; how it was run: as §2
A549 [7] = experiment: Cell cycle arrest in human A549 cells assessed as accumulation at G2/M phase up to 24 hrs by propidium iodide staining based flow cytometry; type: functional
How it was run: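 A549 seeded in six-well plates at 3 × 10⁵ cells/well and treated for 12 or 24 h; vehicle 0.01% DMSO. Cells fixed overnight in ice-cold 70% ethanol, treated with RNase A at 37 °C for 30 min, then stained with PI at 4 °C for 30 min. About 10 000 events acquired by flow cytometry at 488 nm; three experiments.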

A549 [8] = experiment: Induction of apoptosis in human A549 cells assessed as upregulation of Bax level at 2 to 4 nM after 24 to 48 hrs by Western blot method; type: functional, cell-based
How it was run: (§3)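 A549 seeded in 60 mm dishes at 5 × 10⁵ cells and treated for 24 or 48 h. Lysed in RIPA buffer on ice for 30 min and spun at 12 500g. Protein measured by BCA; 40 μg run on 8−12% SDS−PAGE and moved to nitrocellulose. Blocked in 5% milk, primary antibodies at 4 °C overnight, HRP secondary 2 h, ECL detection.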

A549 [9] = experiment: Induction of apoptosis in human A549 cells assessed as upregulation of Bad level at 2 to 4 nM after 24 to 48 hrs by Western blot method; type: functional, cell-based; how it was run: as §3
A549 [10] = experiment: Induction of apoptosis in human A549 cells assessed as downregulation of Bcl2 level at 2 to 4 nM after 24 to 48 hrs by Western blot method; type: functional, cell-based; how it was run: as §3
A549 [11] = experiment: Induction of mitochondrial membrane disruption in human A549 cells at 2 to 8 nM after 48 hrs by JC1/Hoechst 33342 staining based flow cytometry; type: functional, cell-based
A549 [12] = experiment: Antimigratory activity against human A549 cells assessed as suppression of wound healing at 4 nM after 24 hrs by phase contrast microscopic method; type: functional, cell-based
How it was run: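 Scratch wound assay: A549 plated at 5 × 10⁴ cells/dish and grown 24 h before scraping with a 10 μL tip. Medium then swapped to serum-free DMEM containing compound (4 nM) for 24 h. After a PBS wash, wound images taken at 0 and 24 h; at least three independent experiments.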

A549 [13] = experiment: Antitumor activity against human A549 cells xenografted in Balb/c mouse assessed as tumor growth inhibition at 30 mg/kg, ip treated once in 2 days for 10 days relative to control; type: functional; settings: read-out: TGI
How it was run: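 Male BALB/c nude mice, 5 weeks old, 18−20 g. Right flank injected sc with 0.1 mL of 1 × 10⁷ cells/mL log-phase A549 in FBS-free DMEM. At ~100 mm³, randomised into groups of 5 and dosed ip every 2 days; vehicle controls got equal volume. Tumour volume (0.5 × length × width²) and body weight recorded every 2 days.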

SMILES | Activity (MCF7) | Activity (HeLa [1]) | Activity (MGC-803) | Activity (A549 [2]) | inhibition (Sus scrofa) | Activity (A549 [3]) | Activity (A549 [4]) | Activity (HeLa [5]) | Activity (HeLa [6]) | Activity (A549 [7]) | Activity (A549 [8]) | Activity (A549 [9]) | Activity (A549 [10]) | Activity (A549 [11]) | Activity (A549 [12]) | inhibition in vivo at 30 mg/kg (A549 [13]) [%]
C[Se]c1ccc(N(C)c2nc(C)nc3ccccc23)cc1 | Active | Active | Active | Active | Dose-dependent effect | inactive | Active | inactive | Active | Dose-dependent effect | Active | Active | Active | Active | Active | –
COc1ccc(/C=C\c2cc(OC)c(OC)c(OC)c2)cc1OP(=O)(O)O [FOSBRETABULIN] | – | – | – | – | – | – | – | – | – | – | – | – | – | – | – | 56.6
